Assay outcomes as filed in PubChem.
A selection: hits, their analogues and other compounds. The true share with any hit is near 9.4%.
T cruzi inh: inhibitors of intracellular T. cruzi growth, primary screen, luminescence, NIH3T3 host cells; inhibition, % (test concentration not listed); T. cruzi beta-gal in NIH3T3, 90 h; AID 1885, 2009; hit rate 1.4% among 300,000;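 active = mean inhibition across valid replicates above about 55%, limit read from the data; inconclusive = mean below that limit but half or more replicates reach it; inactive = mean below it, under half of replicates reach it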;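 also: signal also drops with host cell toxicity which is not excluded here; 0% = plate median of DMSO wells and 100% = zero luminescence signal; higher percent means less beta-gal luminescence so fewer parasites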
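Material: NIH/3T3 host cells with β-galactosidase reporter T. cruzi; Input: 5,000 host fibroblasts per well; Medium: DMEM, 2% fetal bovine serum; Compound: 50 nL DMSO compound solution per well; Schedule: 3 h host attachment, then at least 90 h co-culture; Detection: luminescent β-galactosidase signal after 60 min lysis.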
SKKanGAS inh: S. pyogenes SKKanGAS growth inhibitors in kanamycin, primary screen, streptokinase expression inhibitor project, SKKanGAS strain, BacTiter-Glo luminescence; inhibition, % at 7.5 µM; 6 h; hit rate 1.3% among 300,000;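 active = mean replicate score, as percent of positive control median, at least 50; inconclusive = mean below 50 but one replicate at or above 50; inactive = mean and every replicate below 50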;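 also: strain carries kanamycin resistance gene driven by streptokinase promoter and grows in 40 µg/ml kanamycin; loss of luminescence reflects streptokinase promoter inhibition or plain growth inhibition; 0% = median of DMSO wells and 100% = positive control at its reference dose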
CSC inhib: cancer stem cell viability inhibitors, primary screen, luminescence | AID 2717, 2010 | cancer stem cell-like cells viability | inhibition, % at 7.5 µM | hit rate 1.1% among 300,000; in the data active = inhibition above about 75%; inconclusive = no clear call, values can overlap the other calls; tested in HMLE shEcad cells
Beta cell apopt: inhibitors of cytokine-induced beta cell apoptosis, primary screen, luminescence. protection from apoptosis, % (test concentration not listed). hit rate 0.8% among 300,000. INS-1E cytokine-induced death, ATP luminescence, 48 h; percent of positive-control rescue, neutral wells zero;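 active = Every replicate reaches about 75%, or at least half do and their mean reaches it too, limit read from the data; inconclusive = At least half of replicates reach the limit but their mean does not; inactive = Under half of replicates reach the limit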;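 also: 0% = cytokine-treated negative control wells and 100% = positive control rescue; higher means more ATP so stronger rescue from cytokine killing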
Lmaj promast: Leishmania major promastigote growth inhibition, primary screen; inhibition, % at 10 µM; hit rate 9% among 200,000; Leishmania major promastigotes, resazurin fluorescence viability; AID 1063, 2008; in the data active = inhibition above about 50%;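 also: promastigotes grown with compound for 44 hours at 28 °C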
Mdm2-MdmX inh: inhibitors of human Mdm2-MdmX association, primary screen, cell-based, luminescence, split luciferase, SaOS-2, uHTS. SaOS-2 split-luciferase Mdm2/MdmX complementation. AID 485346, 2010. Protein Mdm4 (Homo sapiens) + E3 ubiquitin-protein ligase Mdm2 (Homo sapiens), …. inhibition, % at 8 µM. hit rate 3% among 330,000;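 active = inhibition of at least 50% at 8 µM in the primary screen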
Starred values were filed as active, the others as inactive; ? = inconclusive; nt = not tested or not shown.

SMILES	T cruzi inh	SKKanGAS inh	CSC inhib	Beta cell apopt	Lmaj promast	Mdm2-MdmX inh
CCSc1ccc(C(=O)Nc2ccc(Br)cn2)cc1[N+](=O)[O-]	26	-16	1	8	23	17
Cc1c(Cl)cccc1NC(=S)N1CCN(Cc2ccc3c(c2)OCO3)CC1	-1	-17	1	-6	74*	7
CCc1cc(-c2[nH]ncc2-c2ccc(OC)cc2)c(O)cc1O	20	-6	53	-12	nt	37
N#Cc1cc2sc3nc4ccccc4n3c2cc1C#N	-17	-2	nt	nt	-5	9
Oc1ccc(Br)cc1-c1cc(-c2ccccc2)n[nH]1	3	80*	120*	21	24	39
Brc1cnc2nc[nH]c2c1	-23	-9	-12	0	nt	-2
CCCN(CCC)S(=O)(=O)c1ccc(NC(=O)c2cc(C(=O)OC)cc([N+](=O)[O-])c2)cc1	74*	6	16	-8	17	2
O=C(Nc1cccnc1Oc1ccc(Cl)cc1)c1cccc2ccccc12	-4	-31	24	-1	nt	6
CCOc1ccc(CC(=O)NNC(=S)NCCc2ccccc2)cc1	5	-9	20	-7	-3	18
CCCOc1ccc(CCC(=O)N/N=C/c2ccncc2)cc1	-15	-24	6	-4	nt	11
CCC[C@@H](CN1CCC[C@H]1CN1C(N)=NC[C@@H]1Cc1ccccc1)N1C[C@@H]([C@H](C)CC)N(CCCC2CCCC2)C1=N	nt	nt	nt	101*	nt	25
Nc1nc(N2CCN(Cc3ccccc3)CC2)n[nH]1	2	-1	-4	nt	1	6
CC(=O)Oc1ccc2c(=O)c(-c3nc4ccccc4s3)coc2c1	-10	10	84*	-1	-5	-84
CCOc1ccccc1NC(=O)c1ccc(Cl)c(NC(=O)CC(c2ccccc2)c2ccccc2)c1	50	9	-8	11	70*	7
Cc1ccc(CC(=O)Nc2ncc([N+](=O)[O-])s2)cc1	69*	-6	8	20	16	-83
c1ccc(OCCCn2ccnc2)cc1	-17	1	13	-3	nt	-14
CCc1cc(OCCOCCN(C)C)ccc1Cl	28	5	28	-5	98*	26
CCOC(=O)C1(Cc2ccccc2)CCCN(C2CCCC2)C1 (stereo unspecified)	nt	5	5	-6	76*	2
O=C(CCC(=O)N1CCN(S(=O)(=O)c2ccccc2)CC1)c1ccc(Br)cc1	nt	nt	5	3	nt	14
O=C(CSc1nnc(COc2ccc(Cl)cc2)o1)N1c2ccccc2CCc2ccccc21	66*	9	19	-3	67*	33
CCOc1cc(CNCCc2ccc(S(N)(=O)=O)cc2)ccc1OCc1ccccc1	30	-5	3	34	100*	nt
Cc1nn(CC(=O)Nc2ccc3c(c2)nc2n3CCN(C3CCCCC3)C2)c(=O)c2ccccc12	18	-6	-6	7	72*	6
CCOc1ccc(OCC)c(S(=O)(=O)n2cc(C)nc2CC)c1	5	2	0	10	99*	11
C[C@@H]1CN([C@H](C)CO)C(=O)Cc2cc(NS(=O)(=O)c3cn(C)cn3)ccc2O[C@H]1CN(C)S(=O)(=O)c1ccc(Cl)cc1	nt	nt	nt	nt	nt	-5
CCN(CC)c1ccc(NC(=O)c2cc(Cl)ccc2OC)cc1	7	-2	49	5	99*	35
SMILES	T cruzi inh	SKKanGAS inh	CSC inhib	Beta cell apopt	Lmaj promast	Mdm2-MdmX inh
CNCCCOc1ccc(Cl)cc1C(C)(C)C	55*	-13	26	nt	99*	42
COc1ccc(S(=O)(=O)Nc2cc3c4c(c2)CC(=O)N4CCC3)cc1C	-15	0	0	4	nt	10
Cc1ccc(S(=O)(=O)N(C)C)cc1NC(=S)N1CCN(Cc2ccc3c(c2)OCO3)CC1	12	14	15	nt	84*	18
O=C(O/N=C\c1ccc(N2CCCCC2)c([N+](=O)[O-])c1)c1ccc(Cl)cc1Cl	-11	4	23	0	1	9
O=C(CCNC(=O)C1CCN(S(=O)(=O)c2ccccc2)CC1)NCc1ccc(Cl)c(Cl)c1	6	0	-6	nt	nt	-5
O=C1/C(=C/c2ccncc2)CCc2ccccc21	9	21	-5	8	nt	39
Cc1cc(C)n(-c2ccc(C(=O)OCC(=O)Nc3ccc(S(=O)(=O)N4CCCCC4)cc3)cc2)n1	2	12	-5	0	84*	-15
O=S(=O)(c1ccccc1)c1cnn(-c2ccccc2)c1-c1ccc(F)cc1	-9	-3	10	16	50*	14
CSCC[C@H](N)C(=O)NC[C@H]1CC[C@H](C(=O)N[C@@H](Cc2ccccc2)C(=O)O)CC1	-3	-1	nt	nt	nt	23
COc1cc(CN(C)c2ncnc3sccc23)ccc1OC(F)F	-42	2	20	14	nt	24
COc1ccc(S(=O)(=O)N(C)C[C@H]2Oc3c(NC(=O)C4CCCCC4)cccc3C(=O)N([C@H](C)CO)C[C@@H]2C)cc1	nt	nt	-40	-4	nt	3
CCN(CC)S(=O)(=O)c1ccc(N2CCCC2)c(NS(=O)(=O)c2ccc(OC)cc2)c1	15	-8	-5	3	20	-8
COCCNc1oc(/C=C/c2ccccc2OC)nc1S(=O)(=O)c1ccccc1	12	-1	-21	8	nt	9
COc1ccc(-c2cc(C(F)(F)F)nc(SCCC(=O)N3CCN4CCCC4C3)n2)cc1 (stereo unspecified)	34	5	nt	7	55*	-13
CC(C)N(C(=S)Nc1cccc(C(F)(F)F)c1)C(C)c1ccccn1 (stereo unspecified)	-3	-3	9	-1	14	15
O=C(NC(=S)Nc1cc([N+](=O)[O-])ccc1O)c1ccc2c(c1)OCO2	20	79*	7	23	nt	-57
COc1ccc(-n2nnnc2CNC(=O)C2CC(=O)N(c3ccc(Cl)cc3)C2)cc1 (stereo unspecified)	-9	-5	-1	0	nt	19
Cn1c(C(=O)NCc2cccnc2)cc2sc(Cl)cc21	61*	1	-8	0	81*	1
CCOc1ccc2nc(NC3=NCN(CC4CCCO4)CN3)nc(C)c2c1 (stereo unspecified)	nt	nt	nt	nt	11	nt
CC(OC(=O)c1cccc(-n2cnnn2)c1)C(=O)NCc1ccccc1 (stereo unspecified)	-14	-8	-12	-7	nt	15
Cc1nc2ccc(NC(=O)c3cccc(S(=O)(=O)N(C)c4ccccc4)c3)cc2s1	-2	11	2	8	99*	12
CC(C)Cn1c(O)c(/C=C2\C=NN=C2c2ccccc2)sc1=S	38	0	90*	-7	13	35
Cc1cc(C)cc(NC(=O)N2CCCC2C(=O)Nc2ccc(-n3cnnn3)cc2)c1 (stereo unspecified)	nt	nt	1	5	-6	5
COc1ccc(NS(=O)(=O)c2cccc(C(=O)NNC(=O)CNC(=O)c3ccc(C)cc3)c2)cc1	-10	1	nt	-18	nt	-30
COc1ccc(Cl)cc1C(=O)Nc1ccncc1	19	-7	-4	nt	nt	34
Nc1c(N(CCCO)C(=O)C2CCCCC2)c(=O)[nH]c(=O)n1Cc1ccccc1	nt	nt	-17	-6	nt	3
CCOC(=O)Cc1csc(NC(=O)C(C)c2ccc([N+](=O)[O-])cc2)n1 (stereo unspecified)	-2	6	2	-5	10	4
